From article PMC3936293 (Theranostics, 2014)
Where two headings read alike, the source gives them in different places.

How the values were obtained:
[1] = literature data, ref [11]; cited from earlier work
[2] = PET/CT imaging of tumor and organ uptake; assay type: in vivo; conditions: male, human, total radioactivity
[3] = Blood radioactivity clearance; assay type: in vivo, human; conditions: bi-exponential fit of blood radioactivity concentration, 4 patients
In short: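 Four patients with newly diagnosed prostate cancer, fasted at least 4 h, received the 64Cu-labelled GRPr antagonist (130-233 MBq; 10-17 µg) diluted in 0.9% NaCl with 0.1% bovine serum albumin. Venous blood was drawn at 1, 2, 3, 4, 5, 10, 15 and 30 min and at 1, 2 and 4 h p.i. Radioactivity per mL was gamma-counted, reported as mean ± SD, and fitted bi-exponentially.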

[4] = Safety monitoring after injection; assay type: in vivo, human; conditions: 4 patients; laboratory tests before and 1-2 weeks after injection
In short: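 Patients were monitored from tracer administration until the end of the last PET/CT session (20 h p.i.) by interview, electrocardiography, heart rate and blood pressure. Serum electrolytes, liver and pancreatic enzymes, creatinine and blood counts were measured before and 1-2 weeks after injection (130-233 MBq; 10-17 µg).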

[5] = Metabolite analysis of plasma and urine by RP-HPLC; assay type: in vivo, human
In short: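 Plasma was prepared by centrifuging blood drawn at 5 min, 30 min, 1 h and 4 h p.i., deproteinised with two volumes of ethanol, centrifuged again, and the supernatant analysed. In patient 2, a 2 h urine sample was loaded onto a C18 cartridge and eluted with ethanol. Analysis used reversed-phase HPLC (C18; 0.1% TFA in water/acetonitrile gradient) with photodiode-array and flow-through gamma detection.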

Radiation dosimetry = assay type: in vivo, human
In short: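 PET scans were taken at 20 min, 4 h and 20 h p.i., with attenuation correction by 68Ge transmission or CT. Body-weight-normalised SUVs came from circular ROIs centred in each organ. Urine was collected to 18 h in patients 2 and 3, and total excretion was calculated from 1 mL aliquots. Absorbed doses were computed in OLINDA/EXM 1.0 from the time-activity curves and urinary excretion (dynamic bladder model, 3-h voiding interval). Values are mean ± SD.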

[6] = OLINDA/EXM 1.0, dynamic bladder model, 3-hour voiding interval, mean ± SD

C[N+](C)(CF)CCO [^18F-fluorocholine]
Effective dose [1]: 0.031 ± 0,007 mSv/MBq | Radiation dose kidney [1]: 0.159 ± 0,072 mSv/MBq | Radiation dose liver [1]: 0.059 ± 0,012 mSv/MBq | Radiation dose spleen [1]: 0.054 ± 0,021 mSv/MBq | Radiation dose urinary bladder wall [1]: 0.063 ± 0,060 mSv/MBq

CC(C)C[C@H](NC(=O)C[C@H](O)[C@H](CC(C)C)NC(=O)[C@H](Cc1c[nH]cn1)NC(=O)CNC(=O)[C@@H](NC(=O)[C@H](C)NC(=O)[C@H](Cc1c[nH]c2ccccc12)NC(=O)[C@H](CCC(N)=O)NC(=O)[C@@H](Cc1ccccc1)NC(=O)COCCOCCOCCOCCNC(=O)CN1CCCN2CCN(CCCN(CC(=O)O)CC2)CC1)C(C)C)C(N)=O [^64Cu-CB-TE2A-AR06, (^64Cu-4,11-bis(carboxymethyl)-1,4,8,11-tetraazabicyclo(6.6.2)hexadecane)-PEG4-D-Phe-Gln-Trp-Ala-Val-Gly-His-Sta-LeuNH2, metal not drawn]
SUV at 4 h ([2]; bladder): 14 ± 6.63 SUV | SUV at 4 h ([2]; intestine): 0.78 ± 0.68 SUV | SUV at 4 h ([2]; kidney parenchyma): 1.64 ± 0.37 SUV | SUV at 20 h ([2]; kidney parenchyma): 0.71 ± 0.34 SUV | SUV at 4 h ([2]; liver): 1.8 ± 1.02 SUV | SUV at 4 h ([2]; pancreas): 6.73 ± 3.34 SUV | SUV at 20 h ([2]; pancreas): 0.28 ± 0.22 SUV | SUV at 4 h ([2]; prostate): 0.95 ± 0.42 SUV | SUV at 4 h ([2]; urinary tract collection system): 5.86 ± 5.34 SUV | initial half-life in blood [3]: 5 min | terminal half-life in blood [3]: 2.75 h | changes in vital signs, laboratory studies or electrocardiograms [4]: No significant changes | metabolites in urine ([5]; patient 2, 2 h urine sample, C18 column, ethanol elution): Only the parent compound was detected | metabolites in plasma ([5]; plasma at 5 min p.i., ethanol protein precipitation): No metabolites were detected | Effective radiation dose (Radiation dosimetry; [6]): 0.019 ± 0.008 mSv/MBq | Radiation dose urinary bladder wall (Radiation dosimetry; [6]): 0.176 ± 0.001 mSv/MBq | Radiation dose kidney (Radiation dosimetry; OLINDA/EXM 1.0, mean ± SD): 0.033 ± 0.008 mSv/MBq | Radiation dose liver (Radiation dosimetry; OLINDA/EXM 1.0, mean ± SD): 0.039 ± 0.020 mSv/MBq | Radiation dose pancreas (Radiation dosimetry; OLINDA/EXM 1.0, mean ± SD): 0.094 ± 0.027 mSv/MBq | Radiation dose spleen (Radiation dosimetry; OLINDA/EXM 1.0, mean ± SD): 0.031 ± 0.024 mSv/MBq
